Test results from ChEMBL document CHEMBL4406880, “Design, synthesis, and bioactivity of dihydropyrimidine derivatives as kinesin spindle protein inhibitors” (Bioorg Med Chem, 2019).

Legend:
[1] = system: EKVX; assay: Growth inhibition of human EKVX cells assessed as growth percentage at 10 uM incubated for 48 hrs by sulforhodamine B assay relative to control; type: functional; settings: read-out: Activity
Outline: (§1)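 NCI-60 one-dose screen: cells in RPMI 1640 with 5% FBS and 2 mM L-glutamine, plated at 5,000–40,000 cells/well and preincubated 24 h at 37 °C, 5% CO2. Compound is added from a DMSO stock to a final 10 µM and incubated 48 h. Cells are TCA-fixed and stained with sulforhodamine B, read at 515 nm. Output is % growth versus untreated control, with a time-zero plate.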

[2] = system: MDA-MB-435; assay: Induction of apoptosis in human MDA-MB-435 cells assessed as active caspase 9 level incubated for 2 hrs by ELISA (reference value: 1); type: functional
Outline: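 Caspase-9 was measured by human ELISA on cell lysates, with samples in duplicate. Samples were incubated with detection antibody for 2 h at room temperature. This was followed by 1 h with anti-rabbit IgG-HRP and 10 min with TMB substrate. After a stop solution, absorbance was read at 450 nm.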

[3] = Growth inhibition of human HEK293 cells assessed as cell viability at 1.56 ug incubated for 48 hrs by MTT assay relative to control; type: cell-based; settings: read-out: Activity
[4] = system: SK-MEL-5; assay: Growth inhibition of human SK-MEL-5 cells assessed as growth percentage at 10 uM incubated for 48 hrs by sulforhodamine B assay relative to control; type: functional; settings: SK-MEL-5, 48 h, read-out: Activity
Outline: (§2)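 NCI-60 single-dose screen. Cells were grown in RPMI 1640 with 5% FBS and 2 mM L-glutamine and plated at 5,000–40,000 cells/well. After an overnight preincubation at 37 °C in 5% CO2, compound was added at a final 10 µM from a DMSO stock, with DMSO/PBS controls. After 48 h, cells were TCA-fixed and stained with 0.4% SRB, and absorbance was read at 515 nm. Growth is given as a percentage of untreated control.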

[5] = system: HEK293; assay: Growth inhibition of human HEK293 cells assessed as cell viability incubated for 48 hrs by MTT assay; type: cell-based; parameters: unit not given here
Outline: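 HEK 293 normal-cell growth inhibition; measured in triplicate, IC50 reported as mean ± SD.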

[6] = system: SF-268; assay: Growth inhibition of human SF268 cells assessed as growth percentage at 10 uM incubated for 48 hrs by sulforhodamine B assay relative to control; type: functional; settings: SF-268, 48 h, read-out: Activity; outline: as §2
[7] = Inhibition of kinesin (unknown origin) assessed as reduction in ATPase activity using microtubule as substrate measured for 5 to mins; parameters: species or system Homo sapiens
[8] = system: NCI-H522; assay: Growth inhibition of human NCI-H522 cells assessed as growth percentage at 10 uM incubated for 48 hrs by sulforhodamine B assay relative to control; type: functional; settings: NCI-H522, 48 h, read-out: Activity
Outline: (§3)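 NCI-60 one-dose screen. Cells in RPMI 1640 with 5% FBS and 2 mM L-glutamine, seeded at 5,000–40,000 cells/well according to doubling time, and preincubated overnight at 37 °C, 5% CO2. A time-zero plate was TCA-fixed at drug addition. Compound from DMSO stock, final 10 µM, 48 h; DMSO vehicle controls. Fixation with TCA, 10% final (16% for suspension cells). SRB stain, Tris solubilization, A515. Result given as % growth versus untreated cells.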

[9] = system: MDA-MB-435; assay: Growth inhibition of human MDA-MB-435 cells assessed as growth percentage at 10 uM incubated for 48 hrs by sulforhodamine B assay relative to control; type: functional; settings: MDA-MB-435, 48 h, read-out: Activity; outline: as §3
[10] = system: SK-OV-3; assay: Growth inhibition of human SKOV3 cells assessed as growth percentage at 10 uM incubated for 48 hrs by sulforhodamine B assay relative to control; type: functional; settings: SK-OV-3, 48 h, read-out: Activity; outline: as §2
[11] = system: SN12C; assay: Growth inhibition of human SN12C cells assessed as growth percentage at 10 uM incubated for 48 hrs by sulforhodamine B assay relative to control; type: functional; settings: read-out: Activity; outline: as §2
[12] = Growth inhibition of human HEK293 cells assessed as cell viability at 0.39 ug incubated for 48 hrs by MTT assay relative to control; type: cell-based; settings: read-out: Activity
[13] = system: DU-145; assay: Growth inhibition of human DU145 cells assessed as growth percentage at 10 uM incubated for 48 hrs by sulforhodamine B assay relative to control; type: functional; settings: DU-145, 48 h, read-out: Activity; outline: as §1
[14] = Growth inhibition of human HEK293 cells assessed as cell viability at 25 ug incubated for 48 hrs by MTT assay relative to control; type: cell-based; settings: read-out: Activity
[15] = system: NCI-H226; assay: Growth inhibition of human NCI-H226 cells assessed as growth percentage at 10 uM incubated for 48 hrs by sulforhodamine B assay relative to control; type: functional; settings: NCI-H226, 48 h, read-out: Activity; outline: as §3
[16] = system: MDA-MB-435; assay: Induction of apoptosis in human MDA-MB-435 cells assessed as active caspase 3 level incubated for 2 hrs by ELISA (reference value: 1); type: functional
Outline: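 Active caspase-3 was measured by human sandwich ELISA. Samples were incubated on the plate for 2 h at room temperature. This was followed by 1 h with detection antibody, 30 min with anti-rabbit IgG-HRP, and 30 min with chromogen, with all steps at room temperature. Absorbance was read at 450 nm, and levels were read from a standard curve.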

[17] = Growth inhibition of human HEK293 cells assessed as cell viability at 6.25 ug incubated for 48 hrs by MTT assay relative to control; type: cell-based; settings: read-out: Activity
[18] = Growth inhibition of human HEK293 cells assessed as cell viability at 100 ug incubated for 48 hrs by MTT assay relative to control; type: cell-based; settings: read-out: Activity
[19] = system: OVCAR-8; assay: Growth inhibition of human OVCAR8 cells assessed as growth percentage at 10 uM incubated for 48 hrs by sulforhodamine B assay relative to control; type: functional; settings: OVCAR-8, 48 h, read-out: Activity; outline: as §2
[20] = system: COLO 205; assay: Growth inhibition of human COLO205 cells assessed as cell viability at 100 uM incubated for 48 hrs by sulforhodamine B assay; type: functional; settings: COLO 205, 48 h, read-out: Activity
[21] = system: UO-31; assay: Growth inhibition of human UO31 cells assessed as cell viability at 0.1 uM incubated for 48 hrs by sulforhodamine B assay; type: functional; settings: UO-31, 48 h, read-out: Activity
[22] = system: 786-0; assay: Growth inhibition of human 786-0 cells assessed as cell viability at 1 uM incubated for 48 hrs by sulforhodamine B assay; type: functional; settings: 786-0, 48 h, read-out: Activity
Outline: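 NCI-60 five-dose mode: five tenfold dilutions (0.01, 0.1, 1, 10, 100 µM) are applied for 48 h to cells in RPMI 1640 with 5% FBS at 37 °C. Endpoint is TCA fixation with sulforhodamine B read at 515 nm. % growth comes from the 0 h and control absorbances. GI50 is the concentration giving a 50% reduction in net cell growth.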

[23] = system: MDA-MB-231; assay: Growth inhibition of human MDA-MB-231 cells assessed as cell viability at 100 uM incubated for 48 hrs by sulforhodamine B assay; type: functional; settings: MDA-MB-231, 48 h, read-out: Activity
[24] = system: CCRF-CEM; assay: Growth inhibition of human CCRF-CEM cells assessed as cell viability at 100 uM incubated for 48 hrs by sulforhodamine B assay; type: functional; settings: read-out: Activity

| Compound | growth at 10 µM [1] [%] | fold change (FC) [2] | viability at 48 h, 1.56 ug [3] [%] | growth at 10 µM [4] [%] | IC50 [5] | growth at 10 µM [6] [%] | IC50 [7] [µM] | growth at 10 µM [8] [%] | growth at 10 µM [9] [%] | growth at 10 µM [10] [%] | growth at 10 µM [11] [%] | viability at 48 h, 0.39 ug [12] [%] | growth at 10 µM [13] [%] | viability at 48 h, 25 ug [14] [%] | growth at 10 µM [15] [%] | fold change (FC) [16] | viability at 48 h, 6.25 ug [17] [%] | viability at 48 h, 100 ug [18] [%] | growth at 10 µM [19] [%] | other results |
| --- | --- | --- | --- | --- | --- | --- | --- | --- | --- | --- | --- | --- | --- | --- | --- | --- | --- | --- | --- | --- |
| CC(=O)N1C(=S)NC(C)=C(C(=O)OCc2ccccc2)C1c1ccc2c(c1)OCO2 (racemic) | 96.8 | 18.79 | 69.3 | 91.2 | 27.99 | 73.8 | 3.86 | 75.7 | 60.1 | 79.2 | 54.5 | 76.2 | 95 | 50 | 96.3 | 7.9 | 61.3 | 41.4 | 80.3 |  |
| CC(=O)C1=C(C)Nc2nc3ccccc3n2C1c1ccc2c(c1)OCO2 (racemic) | 110 |  | 70.7 | 102 | 19.3 | 105 | 14.1 | 73 | 93.1 | 106 | 101 | 77.4 | 109 | 48.6 | 103 |  | 59 | 36.6 | 98.6 |  |
| CC1=C(C(=O)OCc2ccccc2)C(c2ccc3c(c2)OCO3)n2c(nc3ccccc32)N1 (racemic) | 42 to 64.4 | 12.43 | 67.2 | 25.5 to 28 | 16.75 | 26 to 59.6 | 4.36 | 8 to 26.3 |  | 27 to 41.7 | 47.6 to 51 | 77.6 | 49 to 53.5 | 47.2 | 58 to 58.2 | 6.83 | 58.7 | 36 | 39 to 46.7 | viability at 100 µM [20]: 39%; viability at 0.1 µM [21]: 93%; viability at 1 µM [22]: 27%; viability at 100 µM [23]: 49%; viability at 100 µM [24]: 18% |
